Measured values taken from ChEMBL document CHEMBL3407490, “Synthesis of functionalized 3-, 5-, 6- and 8-aminoquinolines via intermediate (3-pyrrolin-1-yl)- and (2-oxopyrrolidin-1-yl)quinolines and evaluation of their antiplasmodial and antifungal activity” (Eur J Med Chem, 2015).
≈ marks a conversion by molar mass, not a printed value. Calls of active or inactive are those of the source. The rule behind the calls is not given here.

Legend:
Plasmodium falciparum [1] = assay: Antiplasmodial activity against chloroquine-sensitive asexual erythrocytic stage of Plasmodium falciparum NF54 assessed as […] lactate dehydrogenase assay; type: functional, organism-based
Summary of the method: (§1)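 Asexual erythrocytic P. falciparum kept in continuous culture (modified Trager–Jensen). Growth measured by parasite lactate dehydrogenase assay (modified Makler). Full dose-response: 10 twofold dilutions in complete medium from 10 μg/mL down to 0.02 μg/mL. Tested in triplicate on one occasion. Chloroquine and artesunate as references.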

Candida albicans [2] = assay: Antifungal activity against Candida albicans IHEM 374 by microdilution method; type: functional
Summary of the method: (§2)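 Broth microdilution: log2 dilution series made from stocks in 10% DMSO, diluted 1:5 in RPMI 1640 with glutamine and without bicarbonate. Equal volume of working inoculum added: 1 × 10^3 CFU/mL at 37 °C (C. albicans, A. flavus) or 1 × 10^5 CFU/mL at 20 °C (R. bogoriensis). Absorbance read at 530 nm. MIC taken as the concentration giving 50% growth inhibition versus 1% DMSO medium control. Amphotericin B as positive control.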

[3] = Antifungal activity against Rhodotorula bogoriensis MUCL 11796 by microdilution method; type: functional; summary of the method: as §2
Aspergillus flavus [4] = assay: Antifungal activity against Aspergillus flavus IHEM 5785 by microdilution method; type: functional; summary of the method: as §2
Candida albicans [5] = assay: Antifungal activity against Candida albicans IHEM 374 at 600 ug/dish after 1 day by disk diffusion method; type: functional, organism-based; details: 600 ug/dis
Summary of the method: (§3)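 Disk diffusion: strains subcultured on Sabouraud dextrose agar; inoculum of colonies (yeast) or mycelium plus spores (A. flavus) in sterile saline adjusted to 0.5 McFarland, swabbed onto Mueller-Hinton + GMB agar ([…], 0.5 μg/mL methylene blue). DMSO-dissolved compound applied to 6 mm paper disks and freeze-dried; 600 μg/dish in triplicate. Incubated at 37 °C for 1 day (C. albicans, A. flavus) or 20 °C for 4 days (R. bogoriensis). Nystatin disks as positive control, DMSO disks as negative control.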

[6] = Antifungal activity against Rhodotorula bogoriensis MUCL 11796 at 600 ug/dish after 4 days by disk diffusion method; type: functional; details: 600 ug/dis; summary of the method: as §3
Aspergillus flavus [7] = assay: Antifungal activity against Aspergillus flavus IHEM 5785 at 600 ug/dish after 1 day by disk diffusion method; type: functional, organism-based; details: 600 ug/dis; summary of the method: as §3
Plasmodium falciparum [8] = assay: Antiplasmodial activity against chloroquine-resistant asexual erythrocytic stage of Plasmodium falciparum Dd2 assessed as […] lactate dehydrogenase assay; type: functional, organism-based; summary of the method: as §1
Plasmodium falciparum [9] = assay: Resistance index, ratio of IC50 for chloroquine-resistant asexual erythrocytic stage of Plasmodium falciparum Dd2 to IC50 for chloroquine-sensitive asexual erythrocytic stage of Plasmodium falciparum NF54; type: functional
Summary of the method: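 Resistance index calculated as IC50 against Dd2 divided by IC50 against NF54, both from the pLDH assay.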

CHO = assay: Cytotoxicity against CHO cells assessed as cell growth and survival after 48 hrs by MTT assay; type: cell-based; details: Cricetulus griseus
Summary of the method: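 CHO mammalian cells; growth and survival read by MTT assay. Samples diluted in complete medium using the same scheme as the emetine reference (tenfold serial dilutions, 6 concentrations). Emetine was the reference drug. IC50 obtained by non-linear dose-response curve fitting.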

[10] = Selectivity index, ratio of IC50 for CHO cells to IC50 for chloroquine-sensitive asexual erythrocytic stage of Plasmodium falciparum NF54; type: toxicity, cell-based; details: hamster; read-out: Ratio IC50
Summary of the method: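 Selectivity index calculated as IC50 in CHO cells (MTT) divided by IC50 against NF54 (pLDH).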

With c1cnc2ccc(N3CCCC3)cc2c1 the IC50 (Plasmodium falciparum [1]) was over 50 µM.

C[C@@H]1[C@H](O)[C@@H](C)/C=C/C=C/C=C/C=C/C=C/C=C/C=C/[C@H](O[C@@H]2O[C@H](C)[C@@H](O)[C@H](N)[C@@H]2O)C[C@@H]2O[C@](O)(C[C@@H](O)C[C@@H](O)[C@H](O)CC[C@@H](O)C[C@@H](O)CC(=O)O[C@H]1C)C[C@H](O)[C@H]2C(=O)O [AMPHOTERICIN B] gave an MIC (Candida albicans [2]) of under 0.2 µM, an MIC [3] of under 0.2 µM and an MIC (Aspergillus flavus [4]) of 30 µM (≈ 27.7 µg/mL).

In the case of CC(C)(O)CCCNc1cccc2cccnc12, the IC50 (Plasmodium falciparum [1]) is reported as over 40 µM, the Activity (Candida albicans [5]) is reported as “Active” and the Activity [6] is reported as “Active”. The Activity (Aspergillus flavus [7]) was “Active”, the MIC (Candida albicans [2]) was 1000 µM (≈ 244 µg/mL) and the MIC [3] was 30 µM (≈ 7.33 µg/mL). It also gave an MIC (Aspergillus flavus [4]) of 60 µM (≈ 14.7 µg/mL).

In the case of C[C@H]1[C@H](OC(=O)CCC(=O)O)O[C@@H]2O[C@@]3(C)CC[C@H]4[C@H](C)CC[C@@H]1[C@@]24OO3 [ARTESUNATE], the IC50 (Plasmodium falciparum [8]) is reported as 0.011 µM and the “Ratio IC50” value (Plasmodium falciparum [9]) is reported as 2.2.

OCCCCNc1cnc2ccccc2c1 gave an IC50 (Plasmodium falciparum [1]) of over 45 µM.

In the case of CC1CCCN1c1cccc2ncccc12 (stereo not drawn), the IC50 (Plasmodium falciparum [1]) is reported as over 45 µM.

Cc1nc2ccccc2cc1NCCCC(C)O (stereo not drawn) gave an IC50 (Plasmodium falciparum [1]) of over 40 µM.

For O=C1CCCN1c1cnc2ccccc2c1, the IC50 (Plasmodium falciparum [1]) was over 45 µM.

Work on OCCCCNc1cccc2ncccc12 yielded an IC50 (Plasmodium falciparum [1]) of 19.9 µM, an IC50 (Plasmodium falciparum [8]) of 49 µM and an IC50 (CHO) of over 100 µM. For the same compound, the selectivity ratio [10] was 23 and the “Ratio IC50” value (Plasmodium falciparum [9]) was 2.5.

CC(C)(O)CCCNc1ccc2ncccc2c1 gave an IC50 (Plasmodium falciparum [1]) of over 40 µM.

C1=CCN(c2cccc3ncccc23)C1 showed an IC50 (Plasmodium falciparum [1]) of over 50 µM.

With Cc1nc2ccccc2cc1N1CCCC1C (stereo not drawn) the IC50 (Plasmodium falciparum [1]) was 13.3 µM, the IC50 (Plasmodium falciparum [8]) was 38 µM and the IC50 (CHO) was 294 µM. For the same compound, the selectivity ratio [10] was 22 and the “Ratio IC50” value (Plasmodium falciparum [9]) was 2.9.

For CC(O)CCCNc1cccc2ncccc12 (stereo not drawn), the IC50 (Plasmodium falciparum [1]) was 32.6 µM.

For C1=CCN(c2cnc3ccccc3c2)C1, the IC50 (Plasmodium falciparum [1]) was over 50 µM.

With OCCCCNc1ccc2ncccc2c1 the IC50 (Plasmodium falciparum [1]) was over 45 µM, the Activity (Candida albicans [5]) was “Active” and the Activity [6] was “Active”. The Activity (Aspergillus flavus [7]) was “Active”, the MIC (Candida albicans [2]) was 1200 µM (≈ 260 µg/mL) and the MIC [3] was 1200 µM (≈ 260 µg/mL). It also gave an MIC (Aspergillus flavus [4]) of 10 µM (≈ 2.16 µg/mL).

Work on Cc1nc2ccccc2cc1NCCCC(C)(C)O yielded an IC50 (Plasmodium falciparum [1]) of over 35 µM.

For O=C1CCCN1c1cccc2ncccc12, the IC50 (Plasmodium falciparum [1]) was over 45 µM.

With CC(C)(O)CCCNc1cccc2ncccc12 the IC50 (Plasmodium falciparum [1]) was 28.2 µM, the Activity (Candida albicans [5]) was “Active” and the Activity [6] was “Active”. The Activity (Aspergillus flavus [7]) was “Active”, the MIC (Candida albicans [2]) was 2000 µM (≈ 489 µg/mL) and the MIC [3] was 20 µM (≈ 4.89 µg/mL). It also gave an MIC (Aspergillus flavus [4]) of 300 µM (≈ 73.3 µg/mL).

CC[C@H]1CN2CCc3cc(OC)c(OC)cc3[C@@H]2C[C@@H]1C[C@H]1NCCc2cc(OC)c(OC)cc21 [EMETINE] showed an IC50 (CHO) of 0.125 µM.

C1=CCN(c2cccc3cccnc23)C1 gave an IC50 (Plasmodium falciparum [1]) of over 50 µM.

CC1CCCN1c1cnc2ccccc2c1 (stereo not drawn) showed an IC50 (Plasmodium falciparum [1]) of 31.1 µM.

For O=C1CCCN1c1cccc2cccnc12, the IC50 (Plasmodium falciparum [1]) was over 45 µM.

With CC(O)CCCNc1ccc2ncccc2c1 (stereo not drawn) the IC50 (Plasmodium falciparum [1]) was over 40 µM, the Activity (Candida albicans [5]) was “Active” and the Activity [6] was “Active”. For the same compound, the Activity (Aspergillus flavus [7]) was “Active”, the MIC (Candida albicans [2]) was 1100 µM (≈ 253 µg/mL) and the MIC [3] was 1100 µM (≈ 253 µg/mL). The MIC (Aspergillus flavus [4]) was 300 µM (≈ 69.1 µg/mL).

C1=CCN(c2ccc3ncccc3c2)C1 gave an IC50 (Plasmodium falciparum [1]) of over 50 µM.

For O=C1CCCN1c1ccc2ncccc2c1, the IC50 (Plasmodium falciparum [1]) was over 45 µM.

For CC1CCCN1c1ccc2ncccc2c1 (stereo not drawn), the IC50 (Plasmodium falciparum [1]) was 41.9 µM.

For c1cc(N2CCCC2)c2cccnc2c1, the IC50 (Plasmodium falciparum [1]) was over 50 µM.

For CC(O)CCCNc1cnc2ccccc2c1 (stereo not drawn), the IC50 (Plasmodium falciparum [1]) was over 40 µM, the Activity (Candida albicans [5]) was “Active” and the Activity [6] was “Active”. The Activity (Aspergillus flavus [7]) was “Active”, the MIC (Candida albicans [2]) was 1100 µM (≈ 253 µg/mL) and the MIC [3] was 300 µM (≈ 69.1 µg/mL). The MIC (Aspergillus flavus [4]) was 100 µM (≈ 23 µg/mL).

In the case of OCCCCNc1cccc2cccnc12, the IC50 (Plasmodium falciparum [1]) is reported as over 45 µM, the Activity (Candida albicans [5]) is reported as “Active” and the Activity [6] is reported as “Active”. For the same compound, the Activity (Aspergillus flavus [7]) was “Active”, the MIC (Candida albicans [2]) was 1200 µM (≈ 260 µg/mL) and the MIC [3] was 40 µM (≈ 8.65 µg/mL). For the same compound, the MIC (Aspergillus flavus [4]) was 100 µM (≈ 21.6 µg/mL).

In the case of c1ccc2ncc(N3CCCC3)cc2c1, the IC50 (Plasmodium falciparum [1]) is reported as over 50 µM.

In the case of Brc1c(Br)c(Br)n(-c2ccc3ncccc3c2Br)c1Br, the IC50 (Plasmodium falciparum [1]) is reported as over 15 µM.
